Measured values of several laboratories.
Target: Tyrosine-protein kinase receptor Tie-1 (TIE1, Homo sapiens, UniProt P35590)

For `CNC(=O)c1ccc(Nc2ncc(C(F)(F)F)c(NCc3nccnc3N(C)S(C)(=O)=O)n2)cc1`, the remaining binding was 47% (cell-free assay, competition with immobilised ligand; 0.1 µM).
The remaining binding of `CNC(=O)[C@@H]1CC[C@@H](n2c(-c3ccc4cnccc4c3)nc3ccc(C(=O)NCc4cccc(C(N)=O)c4)cc32)C1` is reported as 85% (binding, competition with immobilised ligand; 1 µM).
`O=C(NCCCN1CCOCC1)c1ccc(Nc2nccc(-c3cc4ccccc4s3)n2)cc1` gave a remaining binding of 48% (binding, competition with immobilised ligand; 1 µM).
`C[C@@H]1CCN(c2nccc(-c3cnn4ncccc34)n2)C1` gave a remaining binding of 100% (binding; 1 µM).
`CNCc1ccccc1-c1csc([C@H](C)Nc2nc(C)nc3cc(OC)c(OC)cc23)c1` gave a remaining binding of 100% (cell-free assay, competition with immobilised ligand; 1 µM).
With `O=C(Nc1c[nH]nc1C(=O)NC1CCNCC1)c1cc(F)cc(F)c1` the remaining binding was 100% (binding, competition with immobilised ligand; 1 µM).
`O=C(O)[C@@H]1[C@@H](Cn2nnc3ccccc3c2=O)CC[C@H]1C(=O)c1ccc(OCCC2CCOCC2)cc1` gave a remaining binding of 100% (cell-free assay, competition with immobilised ligand; 1 µM).
The remaining binding of `Cc1cnn2ncc(-c3ccnc(N(C)C)n3)c2c1` is reported as 98% (binding; 1 µM).
`CS(=O)(=O)NCC[C@H](NC(=O)c1cncc2c1cnn2-c1ccc(F)cc1)c1ccnc(S(C)(=O)=O)c1` has a remaining binding of 100% (cell-free assay, competition with immobilised ligand; 1 µM).
For `c1cncc(-c2cccc(Nc3nccc(NC4CCCCC4)n3)c2)c1`, the remaining binding was 17% (binding, competition with immobilised ligand; 10 µM).
`CCc1ccccc1C(=O)Nc1n[nH]c2c(C)c(F)c(C3C(C#N)=C(C)N(C)C(C)=C3C#N)cc12` gave a remaining binding of 100% (cell-free assay, competition with immobilised ligand; 1 µM).
With `Nc1ncc2c(n1)-c1c([nH]c3ccc(C#CC4CC4)cc13)CCCC2` the remaining binding was 96% (binding, competition with immobilised ligand; 1 µM).
The remaining binding of `CC1CCCN1c1nccc(-c2cnn3ncccc23)n1` (stereo not shown) is reported as 100% (binding; 1 µM).
`O=S(=O)(NC1CCC(c2cc(F)ccc2F)(S(=O)(=O)c2ccc(Cl)cc2)CC1)C(F)(F)F` (stereo not shown) has a remaining binding of 100% (cell-free assay, competition with immobilised ligand; 1 µM).
The remaining binding of `c1cnn2ncc(-c3ccnc(N4CCC45COC5)n3)c2c1` is reported as 100% (binding; 1 µM).
For `CCN1CCN(Cc2ccc(C(=O)Nc3ccc(C)c(Oc4ccc5c(c4)CC(=O)N5)c3)cc2C(F)(F)F)CC1`, the remaining binding was 79% (binding, competition with immobilised ligand; 1 µM).
With `N[C@H]1CCN(c2nccc(-c3cnn4ncccc34)n2)C1` the remaining binding was 100% (binding; 1 µM).
The remaining binding of `C[C@@H](c1cccc(C#N)c1)n1cc(Cl)cc(C(N)=O)c1=N` is reported as 87% (cell-free assay, competition with immobilised ligand; 1 µM).
For `COc1ccnn2ncc(-c3ccnc(N(C)C)n3)c12`, the remaining binding was 81% (binding; 1 µM).
`O=C(c1ccc(Nc2ncc(Cl)c(-c3ccc(Cl)s3)n2)cc1)N1CCC(N2CCCC2)CC1` gave a remaining binding of 18% (binding, competition with immobilised ligand; 1 µM).
`CN(C)c1nccc(-c2cnn3ncccc23)n1` gave a remaining binding of 100% (binding; 1 µM).
`O=C(c1ccc(Nc2nccc(-c3cc4ccccc4s3)n2)cc1)N1CCC(N2CCCC2)CC1` gave a remaining binding of 23% (binding, competition with immobilised ligand; 1 µM).
